Most compounds without a hit are left out; they make up all but 2.9% or so of the library.
SUMO Mot1 rescue = inhibitors of SUMOylation pathway: yeast Mot1-301 growth rescue; S. cerevisiae Mot1-301 growth rescue, ATP luminescence, 38.5C; percent above DMSO median, 100 means doubled; growth rescue, % at 18.8 µM; hit rate 1% among 320,000; AID 2716;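 active = every valid replicate shows activation above 250% relative to neutral control wells; inactive = the rest, any valid replicate at or below 250%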
VIM-2 inh = blocks Pseudomonas aeruginosa VIM-2 metallo-beta-lactamase | inhibition, % at 5.6 µM | purified VIM-2, nitrocefin hydrolysis, epi-absorbance fluorescence | hit rate 0.89% among 290,000;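 active = inhibition above the mean of all tested compounds plus 3 SD, cutoff set per screening run, cut at about 7.5% in these data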;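 note: red hydrolysis product quenches plate fluorescence so inhibitors raise well fluorescence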
DNA FID counter = counter-screen for HCV NS3 helicase inhibitors: DNA intercalator displacement. DNA fluorescent intercalator displacement, fluorescence. inhibition, % at 7.9 µM. hit rate 0.17% among 290,000; in the data active = inhibition above about 37%;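 note: higher means more ethidium bromide displaced from hairpin DNA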
NALP1 yeast inh = inhibitors of NALP1 inflammasome in yeast; S. cerevisiae NALP1/ASC/caspase-1 growth, X-gal OD620, 72 h; inhibition, % at 10 µM; hit rate 0.61% among 280,000; in the data active = inhibition mostly above about 24%, no sharp cut-off; inactive = mostly below about 32%
SUMO HTRF inh = blocks human SUMOylation mediated by UBC9; HTRF SUMOylation assay, SAE1/SAE2 + UBC9, in vitro; AID 2006; hit rate 0.36% among 290,000; P63279; inhibition, % at 35 µM; in the data active = inhibition above about 50%, passing the limit was not always enough
Target sequence (P63279 whole entry, looked up): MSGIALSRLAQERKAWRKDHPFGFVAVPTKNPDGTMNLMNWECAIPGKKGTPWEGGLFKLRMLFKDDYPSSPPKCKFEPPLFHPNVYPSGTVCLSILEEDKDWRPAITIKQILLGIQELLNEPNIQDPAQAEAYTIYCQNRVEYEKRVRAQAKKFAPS
IMP-1 inh = inhibitors of Pseudomonas aeruginosa IMP-1 metallo-beta-lactamase; AID 1556; inhibition, % at 5.6 µM; hit rate 0.45% among 290,000; purified IMP-1, nitrocefin hydrolysis, epi-absorbance fluorescence;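 active = inhibition above the mean plus 3 SD of all compounds in the same screening run, cut at about 4.5% in these data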
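Material – recombinant IMP-1 enzyme, purified · Amount – IMP-1 0.2 nM before substrate addition · Medium – HEPES buffer pH 7.1 with ZnSO4 and Brij 35 · Timing – 25 °C, 15 min preincubation, 25 min reaction · Measured by – plate fluorescence quenching by hydrolysis product, ex 480/em 530 nm · Read-out – percent enzyme inhibition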
Mot1 SUMO dose = yeast SUMO pathway inhibition in dose response; shares compounds with SUMO Mot1 rescue; S. cerevisiae Mot1-301 galactose growth, ATP luminescence, 24 h; -100 = growth of slx-deleted rescue strain; growth activity, percent, % at 42 µM; 2,300 tested, under 10 active;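 active = Signal drops as the depositor expects, and the fitted half-maximal dose is no more than ten times the top valid tested dose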;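 note: more negative values mean stronger growth rescue toward the control strain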
Numbers stand for hits; - = inactive; . = no result given; + = active, no number.

SMILES | SUMO Mot1 rescue | VIM-2 inh | DNA FID counter | NALP1 yeast inh | SUMO HTRF inh | IMP-1 inh | Mot1 SUMO dose
CN1N=C(C(=O)N2CCc3c([nH]c4ccccc34)C2c2c(F)cccc2Cl)CCC1=O (centres undefined) | - | - | - | - | - | - | .
Cc1c(=O)n(OCc2ccccn2)c2ccccc2[n+]1[O-] | 946 | - | - | - | - | - | -
CSc1nncc(/C(C)=N\Nc2cccc(C)c2)n1 | 366 | - | - | - | - | - | -
CN(C)S(=O)(=O)c1ccc(Cl)c(NC(=O)CN2C(=O)NC(C)(C3CC3)C2=O)c1 (centres undefined) | 651.1 | - | - | . | - | - | -
COc1ccc2c(c1)[C@H]1[C@H](CO2)[C@H](c2ccccc2)[C@]2(C)C(=O)Nc3cc(F)ccc3C(=O)N12 | 375.5 | . | . | . | . | . | -
COC(=O)[C@H](Cc1ccccc1)NC(=O)NC(C)CCc1ccccc1 (some centres undefined) | 871 | - | - | - | - | - | -
O=C(COC(=O)[C@@H]1CC(O)CN1S(=O)(=O)c1ccccc1[N+](=O)[O-])Nc1ccc2ccccc2c1 (some centres undefined) | 495 | - | - | - | - | - | -
CCCCNS(=O)(=O)c1ccc2c(c1)oc(=O)n2CC(=O)OCC | 540 | - | - | - | - | - | -
COc1ccc(CN2C(=O)C(=O)N(CC(N)=O)C2=O)cc1 | 719 | - | - | - | - | - | -
COc1coc(C(O)CN)cc1=O (centres undefined) | - | - | - | - | - | - | .
COc1ccc(C2=NOC(Cn3nc(C(=O)NCc4ccc(C)cc4)cc3-c3ccccc3)C2)cc1 (centres undefined) | - | . | . | . | . | . | .
O=C1CCc2cc(S(=O)(=O)N3CCC(C(=O)NC4CCCC4)CC3)ccc2N1 | 518 | - | - | - | - | - | -
NC(=S)n1[nH]c(-c2ccc([N+](=O)[O-])cc2)c(N=Nc2ccccc2[N+](=O)[O-])c1=O | . | - | - | - | - | - | .
COc1ccc(-c2[nH]ncc2CN2CCC(N3CCSCC3)CC2)cc1F | - | - | - | - | - | - | .
O=C(CSc1nnc(-c2ccc3c(c2)OCO3)o1)Nc1c(F)cccc1F | - | . | . | . | . | . | .
CCNCc1nc2cc(Cl)ccc2c(=O)[nH]1 | 831 | - | - | - | - | - | -
CC1(C)Oc2ccc3ccc(=O)oc3c2/C(=C/Nc2ccc(O)cc2)C1=O | 984 | - | - | - | - | - | -
C=CCNc1nc(Cl)nc(Nc2ccc(OCC)cc2)n1 | - | - | - | - | - | - | .
Cc1cc(=O)oc2c(CN3CCCC3)c(O)c(Cl)cc12 | - | - | - | - | - | - | .
Cc1nc2ccccc2n1C(=O)c1cc(-c2ccc(Br)cc2)nc2ccccc12 | - | - | - | . | - | - | .
S=C(Nc1ccc(Cl)cc1)N1CCN(Cc2ccccc2)CC1 | 590 | - | - | - | - | - | -
O=C(CN1C(=O)NC2(CCCC2)C1=O)Nc1nc2ccccc2[nH]1 | 553 | . | . | . | . | . | -
O=C(O)CCc1ccc(-c2cccs2)n1NC(=O)c1cccs1 | + | - | - | - | - | - | -
Cc1cc(NC(=O)/C=C/c2ccco2)ccc1NC(=O)c1ccccc1 | 432 | - | - | - | - | - | -
Cc1ccc2cc(C)c3nnc(SCC(=O)NCc4ccco4)n3c2c1 | - | - | - | - | - | - | .
SMILES | SUMO Mot1 rescue | VIM-2 inh | DNA FID counter | NALP1 yeast inh | SUMO HTRF inh | IMP-1 inh | Mot1 SUMO dose
CCCCN(CC)CCNC(=O)c1cn(C)c(=O)c2c1c1ccccc1n2C | - | - | - | - | - | - | .
CCOc1ccccc1N1CC(O)=C(c2nc3ccccc3s2)C1=N | - | - | - | - | - | - | .
C=C1CCN([C@@H](CC(C)C)C(=O)NCc2cc(OC)c(OC)c(OC)c2)S(=O)(=O)c2ccccc21 | - | . | . | . | . | . | .
COc1cc(SC)ccc1C(=O)N1CCCCCC1 | + | - | - | - | - | - | -
CCOc1ccc(C(=O)Nc2cc(-c3nc4ccccc4[nH]3)ccc2C)cc1[N+](=O)[O-] | - | - | - | - | - | - | .
O=C(O)COc1ccc2c3c(c(=O)oc2c1)CCC3 | - | - | - | - | - | - | .
COc1ccccc1N1C(=O)CC(Sc2nccc(C)n2)C1=O (centres undefined) | - | - | - | - | - | - | .
Oc1cccc(/C=N/N2CCN(C3c4ccccc4-c4ccccc43)CC2)c1 | - | - | - | - | - | - | .
C[C@@]12C(=O)Nc3ccc(F)cc3C(=O)N1[C@H]1c3cc(Cl)ccc3OC[C@@H]1[C@@H]2c1ccccc1 | 409 | . | . | . | . | . | -
Cc1cc[n+](CC(=O)Nc2cccc(C)c2)cc1 | - | - | - | - | - | - | .
Cc1cc(C)n(CCNS(=O)(=O)c2ccc(C)c(C)c2)n1 | - | - | - | - | - | - | .
COc1ccc(-c2coc3c(CN4CCCCC4C)c(O)ccc3c2=O)cc1 (centres undefined) | - | - | - | - | - | - | .
CCC(C)NC(=O)CCSCCC(=O)NC(C)CC (centres undefined) | - | - | - | - | - | - | .
CC1(C2CC2)NC(=O)N(CC(=O)Nc2cc(S(=O)(=O)N3CCCCC3)ccc2Cl)C1=O (centres undefined) | - | . | . | . | . | . | .
CCOC(=O)c1c(NC(=O)C(C)N2CCN(S(=O)(=O)c3cccs3)CC2)sc2c1CCC(C)C2 (centres undefined) | - | - | - | - | - | - | .
O=C(c1nc2ccc(Cl)cn2c1CN1CCC[C@H]1CO)N1CCCCCCC1 | - | - | - | - | - | - | .
Cc1cc(=O)c(C(=O)O)cn1Nc1ccc(Cl)cc1 | + | - | - | - | - | - | -
CCC1CCCCN1C(=O)CSc1nnc(CNC(=O)c2ccco2)o1 (centres undefined) | 361 | - | - | - | - | - | -
Cc1nc(-c2ccncc2)sc1C(=O)Nc1ccc(Br)cc1 | 744.7 | - | - | - | - | - | -
O=C1c2cccnc2C(=O)N1Cc1ccc(S(=O)(=O)N2CCOc3ccc(Cl)cc32)cc1 | - | - | - | - | - | - | .
O=C(c1cc(N2C(=O)C3C4CCC(C4)C3C2=O)ccc1Cl)N1CCN(c2ccccc2)CC1 (centres undefined) | + | - | - | - | - | - | -
CCN(CC)/C(=N\S(=O)(=O)c1ccc(F)cc1)c1ccccc1 | 551 | - | - | - | - | - | -
O=C(CSc1ncccn1)c1ccccc1Br | 436 | - | - | . | - | - | -
O=C1CN(C(=O)c2c(F)cccc2F)C(c2ccc(F)cc2)c2cc(F)ccc2N1 (centres undefined) | 677 | - | - | - | - | - | -
Cc1cc(C)n(C(=O)c2cccc([N+](=O)[O-])c2C)n1 | - | - | - | - | - | - | .
C/C=C/C(=O)OCC(=O)Nc1nc2ccc(C)cc2s1 | 361 | - | - | - | - | - | -
Cc1cc(C)n(C(=O)c2ccccc2[N+](=O)[O-])n1 | 438 | - | - | - | - | - | -
CC1CC(c2ccccc2)NS(=O)(=O)O1 (centres undefined) | 518 | - | - | - | - | - | -
